Assay outcomes (PubChem BioAssay)
Hits are enriched below; roughly 8.9% of the tested compounds scored in any of these assays.
MT stabilize HCS: microtubule stabilizers in HeLa cells; HeLa tubulin immunostaining HCS, 24 h; share of cells brighter than vehicle mean+2SD; % tubulin-high responders, % at 10 µM; 0.83% of 200,000 active;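 active means plate Z-score above 3 for both tubulin-high and condensed-nucleus cell shares, with cell loss under 80%, at 10 µM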;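 further: anti alpha tubulin signal scored within the nucleus-defined area of each cell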
Dynein cargo inh: dynein cargo transport inhibition; 3617.4 mouse cells, GR-EGFP nuclear translocation imaging; test concentration mostly 20 µM; stimulated with dexamethasone, 1 µM; active compounds read low; z-score, hits read low; 0.47% of 220,000 active; AID 1381;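 active means plate z-score of nuclear minus cytoplasmic receptor signal below a set negative limit, without overly bright fluorescence or cell loss, cut at about -3.5 in these data, passing the limit was not always enough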;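 further: z-score of nuclear minus cytoplasmic ring GR-EGFP intensity difference per well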
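Buffer or medium: tetracycline-free induction medium containing charcoal-stripped FBS / Reagent: dexamethasone agonist, 1.0 µM final, for 30 min / Technique: automated 10x imaging of fixed Hoechst-stained cells / Times: induction 48 h, compound 1 h, agonist 30 min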
Lmaj promast: inhibitors of Leishmania major promastigote growth; Leishmania major promastigotes, resazurin fluorescence viability; inhibition, % at 10 µM; 9% of 200,000 active; in the data active means inhibition above about 50%;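 further: promastigotes grown with compound for 44 hours at 28 °C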
HSV augment: HSV replication enhancement | HSV replication augmentation in cells, fold increase | maximum fold increase | 0.005% of 220,000 active | AID 1956; in the data active means maximum fold increase above about 1.5; tested in PC3 cells
b-catenin transl: beta-catenin nuclear translocation modulation | HeLa beta-catenin nuclear translocation, immunofluorescence imaging | nuclear translocation activity, % at 5 µM | 0.3% of 190,000 active | AID 1665;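 active means nuclear translocation activity above 50% at 5 µM, with a well cell count of 50 or more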;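 further: per-cell ratio of nuclear to cytoplasmic median beta-catenin stain intensity; plate controls were DMSO negative control for no effect and GSK-3 inhibitor IX positive control for full effect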
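Test system: human HeLa cells, endogenous beta-catenin. Times: 24 h compound exposure, 37°C. Measured by: beta-catenin immunofluorescence imaging with DAPI.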
The depositor's hits bear a star; i = inactive; x = no result shown.

SMILES	MT stabilize HCS	Dynein cargo inh	Lmaj promast	HSV augment	b-catenin transl
CSc1nnc(CNC(=O)C23CC4CC(CC(C4)C2)C3)n1Cc1ccccc1	5	0.04	1	i	0
CC1(c2ccccc2)CC(C)(C)N(C(=O)C2CCCO2)c2ccccc21 (stereo not given)	1	0.38	87*	i	x
CCOC(=O)c1[nH]c2ccccc2c1NC(=O)CCN1CC(C)OC(C)C1 (stereo not given)	4	1	-3	i	-4
CC(C)(C)CC(C)(C)NC(=S)NC1CCN(Cc2ccccc2)CC1	4	0.11	89*	i	1
S=C(NC1CCCCC1)N1CCn2cccc2C1c1cccnc1 (stereo not given)	2	1.3	98*	i	-2
CCN1CCN(C(=S)NCCc2ccccc2)CC1	3	-0.33	86*	i	x
CC(C)Sc1ccc(C(=O)Nc2ccc(F)cc2F)cn1	5	0.6	-1	i	-4
CC(C)CNC(=S)NC1CC2CCCC(C1)N2Cc1ccco1 (stereo not given)	3	0.86	62*	i	1
COCCOc1ccc(C(F)(F)F)cc1NC(=O)c1ccc(C)cc1	2	-0.84	2	i	0
CCn1c2ccccc2c2cc(/C=N/NC(=O)c3cccc(C)c3)ccc21	30*	1.1	2	i	1
CCN1CCN(C(=S)c2ccc(Br)cc2)CC1	2	-0.59	85*	i	-3
CN1c2ccccc2C(C)(C)C12CC(CCl)=NO2 (stereo not given)	5	-3.3	9	i	0
CCOC(=O)COn1c(SCC(=O)OCC)nc2ccccc2c1=O	2	-1.1	-2	i	-5
Cn1cc(Cl)c(C(=O)Nc2cnn(Cc3ccc(F)cc3)c2)n1	6	0.067	99*	i	1
O=C(O)CC1S/C(=N/N=C/c2ccc(-c3ccccc3[N+](=O)[O-])o2)NC1=O (stereo not given)	1	-0.34	100*	i	2
Cc1ccc(C)c(N/C(N)=N/c2nc(C)cc(C)n2)c1	1	-0.72	33	i	0
CCC(=O)NC(c1ccc(C)cc1)c1cc([N+](=O)[O-])c2cccnc2c1O (stereo not given)	3	0.81	-8	i	0
COc1cc(NC(=O)C2=C(N3CCOCC3)/C(=C\c3ccc(Br)cc3)CC2)cc(OC)c1OC	10	-1.1	39	i	-1
Cc1ccc(C2=NC(=O)/C(=C/c3cc(O)c(O)c(Br)c3)S2)cc1	5	-0.67	-4	i	x
Cc1c(C(=O)Nc2cccc(Cl)c2)oc2ccc(S(=O)(=O)N3CCC4(CC3)OCCO4)cc12	19	-0.95	52*	x	-1
O=C(Nc1ccc(Cl)c(Cl)c1)N(CCCN1CCOCC1)Cc1cccnc1	x	-1.3	x	i	-1
COc1ccc(N(CC(=O)NCCC2=CCCCC2)S(C)(=O)=O)cc1OC	2	-1	1	i	0
CC(=O)Oc1ccccc1/C=C1\CCOC1=O	2	1.2	-4	i	-2
CC(=O)c1ccc(Oc2ccc(C(=O)c3ccc(C)c(C)c3)cc2[N+](=O)[O-])cc1	4	3	12	i	-2
Cc1cc(C(=O)OC(C(=O)Nc2cccc(C(F)(F)F)c2)c2ccccc2)c(C)o1 (stereo not given)	2	0.26	20	i	-3
SMILES	MT stabilize HCS	Dynein cargo inh	Lmaj promast	HSV augment	b-catenin transl
Nc1nnc(SCc2ccccc2F)n1-c1ccccc1	2	-0.44	-2	i	0
CCc1cc2ccccc2nc1Cl	5	0.29	-5	i	0
COc1cccc(C2CC(c3cccc(Br)c3)n3nc(N)nc3N2)c1 (stereo not given)	6	-0.68	75*	i	2
COC(=O)c1ccc(Nc2nnc(-c3ccc(C)c(S(=O)(=O)NCC4CCCO4)c3)c3ccccc23)cc1 (stereo not given)	3	-0.4	92*	i	-1
COc1ccc(Cl)cc1S(=O)(=O)N1CCN(Cc2ccc3c(c2)OCO3)CC1	3	-0.53	72*	i	x
Cc1ccc(OCC(O)CNCc2ccccc2)cc1C (stereo not given)	x	-1.3	x	i	-1
C=CCN(C(=O)Nc1ccc(Cl)cc1)C1CC(=O)N(c2ccc(OC)cc2)C1=O (stereo not given)	3	0.36	5	x	0
Cc1ccc(OCC(=O)c2cc(C)n(C)c2C)c([N+](=O)[O-])n1	4	0.027	53*	i	-1
Cc1cc(C(=O)CCC(=O)N2CCN(S(=O)(=O)c3cccs3)CC2)c(C)s1	3	-0.1	88*	x	x
COC(CNC(=O)c1ccc(Cn2c(=S)[nH]c3cc4c(cc3c2=O)OCO4)cc1)OC	3	0.59	-2	i	-2
NC(=O)c1ccsc1NC(=O)CSc1nnc(Nc2ccccc2)s1	3	-0.4	57*	i	4
C/C(=N\NC(=O)c1ccc(C)cc1C)c1ccc(-n2ccnc2)cc1	5	-0.25	79*	i	0
O=C(C1CC1)N1CCN(C(c2ccccc2)c2ccccc2)CC1	1	-0.55	12	i	-2
CC1CCN(CCCNC(=O)c2ccc3c(=O)n(Cc4ccc(Cl)cc4)c(=S)[nH]c3c2)CC1	31	-5.1	100*	i	3
Cc1nc(N2CCCCC2C)c2c(C)c(C(=O)Nc3cccc(C(F)(F)F)c3)sc2n1 (stereo not given)	2	2.5	67*	i	-2
CCc1ccc(OCC(=O)N/N=C/c2cc([N+](=O)[O-])ccc2N2CCCCCC2)cc1	3	0.58	100*	i	0
CCCCCCCC[n+]1cccc(C(=O)N(CC)CC)c1	3	0.21	61*	i	x
Cc1ccc(Nc2nc(CSc3nnc(-c4cccnc4)n3-c3ccccc3F)cs2)cc1	2	-0.78	89*	i	-4
C=C(C)[C@@H]1CC=C(CN2CCC(N3CCC(C(=O)N4CCCC4)CC3)CC2)CC1	2	0.19	79*	i	0
FC(F)(F)c1cccc(NC(=S)NCCN2CCOCC2)c1	2	-0.16	40	i	-2
CN1CCN(c2nc(-c3cc4ccccc4o3)cs2)CC1	6	-0.4	69*	i	x
COc1ccc(NC(=O)[C@@H](NC(=O)c2ccccc2)C(C)C)cc1S(=O)(=O)N1CCCCC1	3	-0.036	72*	i	-2
CCOC(=O)C(C)Oc1cccc2c(=O)n(CC(=O)NCc3ccc4c(c3)OCO4)ccc12 (stereo not given)	16*	0.25	-8	i	73*
COc1ccnc(NCc2cccc(C(F)(F)F)c2)c1C#N	2	0.2	-9	i	2
CCC(=O)N1N=C(c2ccc(C)cc2)CC1c1ccco1 (stereo not given)	x	-0.26	x	i	-1
CC1(C)c2cc(Cl)ccc2-n2c1cc(O)c(-c1ccccc1)c2=O	x	-0.83	x	i	-1
